Published values pooled from the literature.
Protocols differ between the studies behind these lines.
Effect on: cell growth or viability

SMILES | cell line | test | conditions | endpoint | result
COc1cc(Nc2nccc(-c3cnn4nc(OC)ccc34)n2)cc(C(F)(F)F)c1 | SK-ES1 | ATP luminescence | – | IC50 | 190 nM
COc1ccc(-c2ccc(-c3ccc(C(=N)N)nc3)s2)cc1Cl | SK-MEL-5 | SRB | – | GI50 | 1820 nM
CC(=NN=c1[nH]c(C)cs1)c1c(O)c2ccccc2oc1=O | human Skin fibroblast | MTT | 48 h | IC50 | > 100000 nM
CCCCCCCCCC(=O)N[C@@H](Cc1c[nH]c2ccccc12)C(=O)N[C@H](CC(N)=O)C(=O)N[C@@H](CC(=O)O)C(=O)N[C@@H]1C(=O)NCC(=O)N[C@@H](CCCNC(=O)CCC(=O)N2Cc3ccccc3-c3c(nnn3CCC[C@H](NC(=O)CCCCC[N+]3=C(C=CC4=CC(=CC=C5N(C)c6ccccc6C5(C)C)CCC4)C(C)(C)c4ccccc43)C(=O)NCCCCNC(=O)CCC(=O)N3Cc4ccccc4-c4c(nnn4CCOCCOCCOCCNC(=O)CN4CCN(CC(=O)NCCNC(=O)c5cccc(O)c5O)CCN(CC(=O)NCCNC(=O)c5cccc(O)c5O)CCN(CC(=O)NCCNC(=O)c5cccc(O)c5O)CC4)-c4ccccc43)-c3ccccc32)C(=O)N[C@@H](CC(=O)O)C(=O)N[C@H](C)C(=O)N[C@@H](CC(=O)O)C(=O)NCC(=O)N[C@H](CO)C(=O)N[C@@H]([C@H](C)CC(=O)O)C(=O)N[C@@H](CC(=O)c2ccccc2N)C(=O)O[C@@H]1C | KB 3-1 | WST-1 | – | Kb | > 64000 nM
O=C(NC[C@H](O)CO)c1ccncc1Nc1ccc(I)cc1F | MB002 | – | 7 days | IC50 | > 10000 nM
CC(=O)Nc1cccc(-n2c(=O)n(C3CC3)c(=O)c3c(Nc4ccc(I)cc4F)n(C)c(=O)c(C)c32)c1 | Calu-6 | resazurin | 0.1 µM, 72 h | viability | 62.6%
C[C@H]1Oc2cc(cnc2N)-c2c(nn(C)c2C#N)CN(C)C(=O)c2ccc(F)cc21 | HD-MB03 | – | 7 days | IC50 | > 10000 nM
Cc1cc2c(cc1N1C(=O)c3cccc4c(CCCO)ccc(c34)C1=O)n(C)c(=O)n2C (racemic) | SW-403 | resazurin | – | GI50 | > 10000 nM
CCOc1cc(C(C)(C)C)ccc1C1=N[C@@](C)(c2ccc(Cl)cc2)[C@@](C)(c2ccc(Cl)cc2)N1C(=O)N1CCN(CCCS(C)(=O)=O)CC1 | MB002 | – | 7 days | IC50 | 99.4 nM
CC(C)C[C@H](NC(=O)[C@H](Cc1ccccc1)NC(=O)c1cnccn1)B(O)O | NCI-H1563 | ATP luminescence | – | IC50 | 22 nM
CCC(=O)N1CCN(c2ccc(-n3c(=O)ccc4cnc5ccc(-c6cnc7ccccc7c6)cc5c43)cc2C(F)(F)F)CC1 | MB002 | – | 7 days | IC50 | 15.4 nM
COc1cc2c(Nc3ccc(Br)cc3F)ncnc2cc1OCC1CCN(C)CC1 | BT-474 | ATP luminescence | 72 h | GI50 | 5910 nM
